Assay results as given in ChEMBL document CHEMBL4680254, “Design, synthesis and discovery of 2(1H)-quinolone derivatives for the treatment of pulmonary fibrosis through inhibition of TGF-β/smad dependent and independent pathway” (Eur J Med Chem, 2020).
Activity calls are given as the source filed them. The rule behind the calls is not given here.

Columns and labels:
[1] = Cytotoxicity against rat NRK-49F cells assessed as cell survival rate at 10 uM incubated for 72 hrs by MTT assay; format: cell-based; conditions: read-out: Activity
Summary of the method: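 NRK-49F cells were seeded at 0.5×10^5 cells/ml, cultured overnight, then exposed to compound 10 µM for 72 h. MTT was added and incubated 4 h, formazan dissolved in DMSO and absorbance read. Survival = (treated − zero)/(blank − zero) A ×100%, done in triplicate.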

[2] = system: NRK-49F; assay: Inhibition of TGF-beta-induced collagen accumulation in rat NRK-49F cells at 10 uM incubated for 2 days by PSR staining based microscopic analysis relative to control; format: functional; conditions: 48 h, time 2 day
Summary of the method: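 NRK-49F cells were grown 3 days in DMEM with 5% FBS, then 2 days in DMEM with 1% ITS. Next came 2 days with TGF-β 5 ng/ml plus or minus compound 10 µM. Cells were fixed in 4% paraformaldehyde and stained 4 h with 0.1% Picrosirius Red, then rinsed with acetic acid. Dye was eluted with 0.1 M NaOH and OD read at 540 nm. Inhibition = […] ×100%, in triplicate.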

[3] = system: L929; assay: Antimigratory activity in mouse L929 cells assessed as inhibition of TGF-beta-induced cell migration at 10 uM incubated for 24 hrs by wound healing assay; format: functional, cell-based
Summary of the method: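 Mouse L929 fibroblasts (MEM, 10% FBS, 37 °C, 5% CO₂) were grown to confluence and scratched with a pipette tip to a 100 µm wound. They were then kept in serum-free medium with or without TGF-β 5 ng/ml and compound 10 µM for 24 h. Wounds were imaged by light microscopy at 0, 12 and 24 h.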

[4] = system: NRK-49F; assay: Inhibition of TGF-beta-induced collagen accumulation in rat NRK-49F cells incubated for 2 days by PSR staining based microscopic analysis; format: functional, cell-based; conditions: 48 h

IC50 [4]	Compound	viability at 72 h, 10 µM [1]	inhibition at 10 µM [2]	inhibition [3]
	O=C(CNC1CCOCC1)Nc1ccc(Oc2cc(=O)[nH]c3ccccc23)cc1	96%	46%	
	CC1CCN(CC(=O)Nc2ccc(Oc3cc(=O)[nH]c4ccccc34)c(F)c2)CC1	105%	45.9%	
	O=C(CNC1CCOCC1)Nc1ccc(Nc2cc(=O)[nH]c3ccccc23)cc1	83.5%	50%	
	O=C(CNC1CCOCC1)Nc1ccc(Oc2cc(=O)[nH]c3ccccc23)c(F)c1	90.8%	53.9%	
	CN1CCN(CC(=O)Nc2ccc(Sc3cc(=O)[nH]c4ccccc34)cc2)CC1	86.7%	40%	
	CC(C)(C)OC(=O)N1CCN(CC(=O)Nc2ccc(Nc3cc(=O)[nH]c4ccccc34)cc2)CC1	67.5%	73.3%	
	O=C(CN1CCCCC1)Nc1ccc(Oc2cc(=O)[nH]c3ccccc23)c(F)c1	87.2%	38.3%	
	CCN(CC)CC(=O)Nc1ccc(Oc2cc(=O)[nH]c3ccccc23)c(F)c1	106%	58.8%	
	CCNCC(=O)Nc1ccc(Nc2cc(=O)[nH]c3ccccc23)cc1	83.7%	28.7%	
	CN1CCN(CC(=O)Nc2ccc(Oc3cc(=O)[nH]c4ccccc34)c(F)c2)CC1	99%	73.9%	
	O=C(CN1CCNCC1)Nc1ccc(Oc2cc(=O)[nH]c3ccccc23)c(F)c1	93.3%	60.3%	
5.33 µM	O=C(CN1CCCC1)Nc1ccc(Sc2cc(=O)[nH]c3ccccc23)cc1	87%	80.9%	Active
	O=C(CN1CCCC1)Nc1ccc(Oc2cc(=O)[nH]c3ccccc23)c(F)c1	96.4%	49.5%	
6.12 µM	CC(C)(C)OC(=O)N1CCN(CC(=O)Nc2ccc(Oc3cc(=O)[nH]c4ccccc34)c(F)c2)CC1	86.2%	89.1%	Active
	CC(=O)N1CCN(CC(=O)Nc2ccc(Nc3cc(=O)[nH]c4ccccc34)cc2)CC1	72.5%	39%	
	O=C(CN1CCN(C(=O)C2CC2)CC1)Nc1ccc(Oc2cc(=O)[nH]c3ccccc23)cc1	92.2%	78.3%	
	CN1CCN(CC(=O)Nc2ccc(Oc3cc(=O)[nH]c4ccccc34)cc2)CC1	80.2%	43.7%	
	CCN1CCN(CC(=O)Nc2ccc(Oc3cc(=O)[nH]c4ccccc34)cc2)CC1	91.7%	41.7%	
	CCN(CC)CC(=O)Nc1ccc(Sc2cc(=O)[nH]c3ccccc23)cc1	85.5%	58.6%	
	O=C(CN1CCOCC1)Nc1ccc(Nc2cc(=O)[nH]c3ccccc23)cc1	81.9%	40.9%	

IC50 [4]	Compound	viability at 72 h, 10 µM [1]	inhibition at 10 µM [2]	inhibition [3]
	O=C(CN1CCCC1)Nc1ccc(Oc2cc(=O)[nH]c3ccccc23)cc1	82.2%	68%	
	CC(C)(C)N1CCN(CC(=O)Nc2ccc(Oc3ccc4ccc(=O)[nH]c4c3)c(F)c2)CC1	89.8%	67.7%	
	O=C(CN1CCCCC1)Nc1ccc(Oc2cc(=O)[nH]c3ccccc23)cc1	78.5%	27.4%	
	CC(=O)N1CCN(CC(=O)Nc2ccc(Sc3cc(=O)[nH]c4ccccc34)cc2)CC1	101%	39.4%	
	O=C(CNC1CCOCC1)Nc1ccc(Sc2cc(=O)[nH]c3ccccc23)cc1	83.9%	53%	
	CN(C)C1CCN(CC(=O)Nc2ccc(Nc3cc(=O)[nH]c4ccccc34)cc2)CC1	83.5%	50.2%	
	CN(C)C1CCN(CC(=O)Nc2ccc(Oc3cc(=O)[nH]c4ccccc34)cc2)CC1	81.2%	43.9%	
	CC(=O)N1CCN(CC(=O)Nc2ccc(Oc3cc(=O)[nH]c4ccccc34)c(F)c2)CC1	108%	42.7%	
	CC1CCN(CC(=O)Nc2ccc(Oc3cc(=O)[nH]c4ccccc34)cc2)CC1	79.9%	31.5%	
	O=C(CN1CCCCC1)Nc1ccc(Nc2cc(=O)[nH]c3ccccc23)cc1	75.4%	24.4%	
	O=C(CN1CCCCC1)Nc1ccc(Sc2cc(=O)[nH]c3ccccc23)cc1	93.5%	28.4%	
	CCNCC(=O)Nc1ccc(Oc2cc(=O)[nH]c3ccccc23)cc1	89.2%	25.4%	
	CN1CCN(CC(=O)Nc2ccc(Nc3cc(=O)[nH]c4ccccc34)cc2)CC1	78%	38.9%	
	O=C(CN1CCNCC1)Nc1ccc(Oc2cc(=O)[nH]c3ccccc23)cc1	95.1%	58.1%	
4.47 µM	CC(C)(C)N1CCN(CC(=O)Nc2ccc(Oc3cc(=O)[nH]c4ccccc34)c(F)c2)CC1	93.1%	78%	Active
	O=C(CN1CCOCC1)Nc1ccc(Oc2cc(=O)[nH]c3ccccc23)cc1	95.7%	59.3%	
	O=C(CN1CCOCC1)Nc1ccc(Sc2cc(=O)[nH]c3ccccc23)cc1	77.4%	53.4%	
	CC1CCN(CC(=O)Nc2ccc(Nc3cc(=O)[nH]c4ccccc34)cc2)CC1	82.5%	20.1%	
	CCNCC(=O)Nc1ccc(Oc2cc(=O)[nH]c3ccccc23)c(F)c1	99.3%	50.6%	
	CC(C)(C)OC(=O)N1CCN(CC(=O)Nc2ccc(Sc3cc(=O)[nH]c4ccccc34)cc2)CC1	71.2%	72.4%	

IC50 [4]	Compound	viability at 72 h, 10 µM [1]	inhibition at 10 µM [2]	inhibition [3]
	CC(C)(C)N1CCN(CC(=O)Nc2ccc(Oc3ccc4[nH]c(=O)ccc4c3)c(F)c2)CC1	83.3%	61.5%	
	CCNCC(=O)Nc1ccc(Sc2cc(=O)[nH]c3ccccc23)cc1	87.7%	51.1%	
	CCN1CCN(CC(=O)Nc2ccc(Nc3cc(=O)[nH]c4ccccc34)cc2)CC1	64.8%	46%	
	CC(C)(C)OC(=O)N1CCN(CC(=O)Nc2ccc(Oc3ccc4ccc(=O)[nH]c4c3)c(F)c2)CC1	89.7%	76.4%	
	CN(C)C1CCN(CC(=O)Nc2ccc(Oc3cc(=O)[nH]c4ccccc34)c(F)c2)CC1	98.6%	60.7%	
5.27 µM	CCN(CC)CC(=O)Nc1ccc(Oc2cc(=O)[nH]c3ccccc23)cc1	96.3%	86.1%	Active
	O=C(CN1CCN(C(=O)C2CC2)CC1)Nc1ccc(Oc2ccc3[nH]c(=O)ccc3c2)c(F)c1	95.2%	34.6%	
	CC(C)(C)N1CCN(CC(=O)Nc2ccc(Oc3cc(=O)[nH]c4ccccc34)cc2)CC1	92.7%	73.2%	
	CC1CCN(CC(=O)Nc2ccc(Sc3cc(=O)[nH]c4ccccc34)cc2)CC1	116%	28.6%	
	CCN(CC)CC(=O)Nc1ccc(Nc2cc(=O)[nH]c3ccccc23)cc1	82.6%	44.2%	
	O=C(CN1CCOCC1)Nc1ccc(Oc2cc(=O)[nH]c3ccccc23)c(F)c1	90.8%	47.3%	
	O=C(CN1CCN(C(=O)C2CC2)CC1)Nc1ccc(Oc2ccc3ccc(=O)[nH]c3c2)c(F)c1	98.2%	56.6%	
	CC(C)(C)OC(=O)N1CCN(CC(=O)Nc2ccc(Oc3cc(=O)[nH]c4ccccc34)cc2)CC1	75.6%	76.2%	
	CCN1CCN(CC(=O)Nc2ccc(Sc3cc(=O)[nH]c4ccccc34)cc2)CC1	78%	56.6%	
	CCN1CCN(CC(=O)Nc2ccc(Oc3cc(=O)[nH]c4ccccc34)c(F)c2)CC1	89.6%	49.1%	
	CC(C)(C)OC(=O)N1CCN(CC(=O)Nc2ccc(Oc3ccc4[nH]c(=O)ccc4c3)c(F)c2)CC1	85.6%	57.4%	
	CC(=O)N1CCN(CC(=O)Nc2ccc(Oc3cc(=O)[nH]c4ccccc34)cc2)CC1	96.3%	50%	
	CN(C)C1CCN(CC(=O)Nc2ccc(Sc3cc(=O)[nH]c4ccccc34)cc2)CC1	80.3%	51.1%	
	O=C(CN1CCCC1)Nc1ccc(Nc2cc(=O)[nH]c3ccccc23)cc1	72.5%	59.9%	
